Source: PubChem
pCIP destab – p/CIP-EGFP fusion destabilizers, primary screen, fluorescence, F442A cells; Q05BA5; 16 h; decrease of EGFP signal, % at 10 µM; hit rate 0.01% among 290,000; AID 1984, 2009;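 active = EGFP signal decrease of at least 30% at 10 µM or well 3 SD below plate mean, unless failing retest; inactive = the rest, including hits failing retest or dose response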
GPR7 antagonist – GPR7 receptor antagonists, primary screen, cell-based, fluorescence, single concentration; GPR7-expressing cells, fluorescence antagonist assay; hit rate 1.1% among 290,000; inhibition, % at 4.4 µM; AID 1861, 2009; Neuropeptides B/W receptor type 1 (Homo sapiens), P48145; in the data active = inhibition above about 16%, passing the limit was not always enough;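 also: cells stimulated with the agonist NPW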
Target sequence (P48145 whole entry, looked up): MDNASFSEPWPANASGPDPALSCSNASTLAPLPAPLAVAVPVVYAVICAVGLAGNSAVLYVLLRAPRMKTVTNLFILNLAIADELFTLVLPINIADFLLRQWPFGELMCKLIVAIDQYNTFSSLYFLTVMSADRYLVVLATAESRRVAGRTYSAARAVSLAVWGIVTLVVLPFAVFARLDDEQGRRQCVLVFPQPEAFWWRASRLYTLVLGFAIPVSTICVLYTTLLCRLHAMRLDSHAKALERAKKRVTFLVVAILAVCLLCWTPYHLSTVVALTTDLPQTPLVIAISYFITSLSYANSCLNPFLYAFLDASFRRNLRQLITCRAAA
HCV NS3 hel inh – inhibitors of HCV NS3 helicase, primary screen, biochemical, Cy5 molecular beacon fluorescence; Hepatitis C virus NS3 helicase; NS3 helicase DNA unwinding; inhibition, % at 10.9 µM; hit rate 0.56% among 290,000; AID 1800, 2009;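 active = inhibition above the mean of all tested compounds plus 3 SD, set per campaign, cut at about 35% in these data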
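Measured by: Cy5 fluorescence, 0 and 60 min reads / Assay system: NS3 helicase fragment of HCV / Control set: low DMSO, high thioflavine S at 110 µM / Times: 1 h reaction at 25 °C, ATP-initiated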
DNA FID counter – compounds displacing fluorescent DNA intercalator, primary screen, artefact control for HCV NS3 helicase inhibitor project, biochemical, FID fluorescence; DNA fluorescent intercalator displacement; inhibition, % at 7.9 µM; hit rate 0.17% among 290,000; in the data active = inhibition above about 37%;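 also: higher means more ethidium bromide displaced from hairpin DNA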
core dimer inh – inhibitors of HCV core protein dimerization, primary screen, biochemical, TR-FRET, high-throughput | inhibition, % at 5 µM | hit rate 0.33% among 300,000 | TR-FRET GST/Flag-core106 dimerization, 1536-well;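 active = inhibition above the mean of all tested compounds plus 3 SD, set per screening campaign, cut at about 45% in these data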
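Assay system – GST-tagged and Flag-tagged HCV core protein residues 1-106 · Quantity – core106 proteins, GST 13.5 nM and Flag 17 nM · Benchmarks – unlabelled core106 and no-GST-core106 wells · Read-out basis – percent inhibition of core106 dimerization signal · Detection – time-resolved FRET, ex 340 nm, em 617 and 671 nm · Schedule – 4 h at 22.5 °C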
Large screens that a line does not name were inactive. This is a sample that favours compounds with a hit; in the whole collection about 1.9% have one here.

CN(C)CC1CCCCC1OC(=O)Cc1ccc(Cl)c([N+](=O)[O-])c1 (stereo not given)	none
CCc1ccc(N2C(=O)NC(=O)/C(=C\C=C\c3ccco3)C2=O)cc1	none
CC1(C)C2CC=C(CN3CCOCC3)C1C2 (stereo not given)	DNA FID counter 91.2
Cc1ccc(N=C(N(C)C)P(=O)(N(C)C)N(C)C)cc1	DNA FID counter 55.9
CCC(C)N1C(=O)/C(=C/c2ccc3c(c2)CCN3CCCCl)C(=O)NC1=S (stereo not given)	core dimer inh 71.5
Cc1ccccc1-n1c(O)c(/C=C2/C(c3ccccc3)=Nc3ccccc32)c(=O)[nH]c1=O	GPR7 antagonist 29.0
O=c1cccc2n1CC1CC2CN(CC(O)CN2CC3CC(C2)c2cccc(=O)n2C3)C1 (stereo not given)	none
CCOc1ccc([N+](=O)[O-])cc1CNCCc1ccccc1	GPR7 antagonist 44.1
CN(C)[C@@H]1C(=O)C(C(N)=O)=C(O)[C@@]2(O)C(=O)C3=C(O)c4c(O)ccc(Cl)c4[C@@](C)(O)C3C[C@@H]12 (stereo not given in full)	none (no result: core dimer inh)
COC(=O)C[C@]1(C(=O)OC)CN(C#N)N(c2ccc(Cl)cc2)C12c1ccccc1-c1ccccc12	GPR7 antagonist 24.0
CCCC(CCC)C(=O)OC[N+](C)(C)CCOC(=O)C(O)(c1ccccc1)C1CCCC1 (stereo not given)	DNA FID counter 41.5
COc1ccccc1CN1CCN(C(=O)COc2cccc(C)c2)CC1	GPR7 antagonist 14.5
CCCC(=O)N(C)C1=Nc2ccc(Cl)cc2C(c2ccccc2)=[N+]([O-])C1	none
O=c1[nH]c(=O)n(CCC2=CCCCC2)c(O)c1/C=N/N1CCOCC1	none
CN1C(=O)/C(=C\c2ccc(Br)s2)C(=O)NC1=S	none
COc1ccc(-n2c(C)cc(C(=O)C[N+]34CCN(CC3)CC4)c2C)cc1	none
CCOc1ccc(-c2c(C)n(-c3ccc(OCC)cc3)c3[n+]2CCCCC3)cc1	GPR7 antagonist 45.9
CC(C)(C)C(=O)OC[N+](C)(C)CCOC(=O)C(O)(c1ccccc1)C1CCCC1 (stereo not given)	none
CCOc1ccc(-n2c(-c3ccoc3)nc3ccccc3c2=O)cc1	none
COC(=O)[C@@H]1[C@@H](C(=O)OC)C2(c3ccccc3-c3ccccc32)N(c2ccc(Cl)cc2)N1C#N	GPR7 antagonist 15.8
CCCCCOc1ccc(C)cc1CN(CCCl)CCCl	GPR7 antagonist 30.1
Cc1cc2c(C(C)C)c(O)c(O)c(C=O)c2c(O)c1-c1c(C)cc2c(C(C)C)c(O)c(O)c(C=O)c2c1O	HCV NS3 hel inh 36.8 (no result: core dimer inh)
CN(C)[C@@H]1C(=O)C(C(N)=O)=C(O)[C@@]2(O)C(=O)C3=C(O)c4c(O)cccc4[C@@](C)(O)[C@H]3C[C@@H]12	core dimer inh 52.1 (no result: pCIP destab, GPR7 antagonist, HCV NS3 hel inh, DNA FID counter)
CC[N+](C)(CC)CCCCOc1ccc2c(c1)C(=O)c1cc(OCCCC[N+](C)(CC)CC)ccc1-2	DNA FID counter 87.8
O=[N+]([O-])c1ccc(NCc2ccccc2)c2nonc12	GPR7 antagonist 33.5
O=C1NC(=O)C(=C/C=C/c2coc3ccc(Br)cc3c2=O)C(=O)N1	HCV NS3 hel inh 48.0
Cn1c(O)c(/C=N/N2CCOCC2)c(=O)[nH]c1=S	none
CCN1CC2([N+](=O)[O-])CC=C(Cl)C([N+](=O)[O-])(C1)C2 (stereo not given)	none
C=CCn1c(O)c(C(CC)=NCCc2c[nH]c3ccccc23)c(=O)[nH]c1=O	none
CC1(C)C2SCC(=O)N2CCN1CC(=O)NN (stereo not given)	none
Cn1cccc1/C=C1\C(=O)NC(=O)N(Cc2ccccc2)C1=O	none
Cc1cc(C)c(N=Cc2c(O)[nH]c(=O)[nH]c2=O)c(C)c1	none
